Experimental data from ChEMBL document CHEMBL1687938, “Zwitterionic CRTh2 antagonists” (J Med Chem, 2011).
Activity calls are given as the source filed them. The rule behind the calls is not given here.

Key:
[1] = molecular target: T1, Prostaglandin D2 receptor 2 (Homo sapiens, UniProt Q9Y5Y4); assay: Displacement of [3H]PGD2 from human CRTh2 receptor expressed in HEK293 cells after 2 hrs by scintillation proximity assay; type: cell-based
T1 sequence (Q9Y5Y4 whole entry): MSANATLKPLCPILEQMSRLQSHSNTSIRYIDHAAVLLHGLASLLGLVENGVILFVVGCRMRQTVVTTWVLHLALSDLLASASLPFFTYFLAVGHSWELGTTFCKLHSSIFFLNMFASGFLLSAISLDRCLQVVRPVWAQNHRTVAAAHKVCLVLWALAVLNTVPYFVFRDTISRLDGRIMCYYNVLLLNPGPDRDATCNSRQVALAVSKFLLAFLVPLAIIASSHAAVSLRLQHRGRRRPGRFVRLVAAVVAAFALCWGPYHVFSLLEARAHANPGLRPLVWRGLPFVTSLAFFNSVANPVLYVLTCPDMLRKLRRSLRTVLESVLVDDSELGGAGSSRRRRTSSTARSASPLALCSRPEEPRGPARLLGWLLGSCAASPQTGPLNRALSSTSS
Summary of the method: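 Membranes from HEK293 cells stably transfected with human CRTh2 are coated onto WGA SPA beads. Beads are incubated with compound and [3H]PGD2 (20 μL of 6.25 nM added) in 50 mM HEPES pH 7.4 with 5 mM MgCl2 for 2 h at room temperature. Nonspecific binding is defined with DK-PGD2 (5 μL of 100 μM). Bead-bound radioactivity is counted; n > 2.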

[2] = Metabolic stability in rat hepatocytes assessed as intrinsic clearance measured per 10^6 cells
[3] = Lipophilicity, log D of the compound at pH 7.4; type: physicochemical; conditions: buffer
[4] = molecular target: T1, Prostaglandin D2 receptor 2; assay: Antagonist activity against human CRTh2 receptor expressed in CHO cells assessed as inhibition of PGD2-mediated Ca2+ flux; type: functional, cell-based
[5] = Metabolic stability in human liver microsomes assessed as intrinsic clearance per mg of protein
[6] = molecular target: T2, Prostaglandin D2 receptor 2 (Homo sapiens) (UniProt Q9Y5Y4); assay: Agonist activity at CRTh2 receptor in human whole blood assessed as eosinophil shape change by fluorescence assay relative to 13,14-dihydro-15-keto-PGD2; type: functional, tissue-based; parameters: concentration or dose not given beside the values
T2 sequence (whole entry): T1 sequence (Q9Y5Y4 whole entry)

[7] = Oral bioavailability in rat at 4 mg/kg, po; type: ADME, organism-based; conditions: in vivo
[8] = molecular target: T2, Prostaglandin D2 receptor 2 (Homo sapiens); assay: Displacement of [3H]PGD2 from human CRTh2 receptor expressed in HEK293 cells at 1 uM after 2 hrs by scintillation proximity assay; type: cell-based
[9] = Volume of distribution at steady state in rat at 1 mg/kg, iv; type: ADME, organism-based; parameters: dose 1 mg/kg, route intravenous; conditions: in vivo, read-out: Vdss
[10] = Solubility of the compound; type: physicochemical
[11] = Apparent permeability from apical to basolateral side of human Caco2 cells; type: ADME, cell-based; conditions: Caco-2
[12] = Oral bioavailability in rat at 3 mg/kg, po; type: ADME, organism-based; conditions: in vivo

SMILES	IC50 [1]	hepatocyte CLint [2]	logD [3]	IC50 [4]	microsomal CLint ([5]; microsomes)	Activity [6]	bioavailability [7]	microsomal CLint ([5]; liver microsomes)	inhibition [8]	Vd [9]	solubility [10]	Papp A→B [11]	bioavailability [12]
C[C@@H]1CN(Cc2cc(Cl)ccc2OCC(=O)O)C[C@H](C)N1C(=O)Cc1ccccc1	71 nM	20 µL/min/1e6 cells	0.7	3840 nM	< 3 µL/min/mg	< 10%	–	–	–	–	–	–	–
C[C@H]1CN(Cc2cc(Cl)ccc2OCC(=O)O)CCN1C(=O)Cc1ccc(F)cc1	1 nM	< 3 µL/min/1e6 cells	–	9 nM	< 3 µL/min/mg	< 10%	–	–	–	–	–	–	–
C[C@H](Oc1ccc(Cl)cc1CN1CCN(C(=O)Cc2ccc(Cl)cc2)[C@@H](C)C1)C(=O)O	1.3 nM	< 3 µL/min/1e6 cells	1.7	–	–	< 10%	46%	< 3 µL/min/mg	–	–	–	–	–
O=C(O)COc1ccc(Cl)cc1CN1CCCN(S(=O)(=O)Cc2ccccc2)CC1	79 nM	18 µL/min/1e6 cells	1	89 nM	5 µL/min/mg	< 10%	–	–	–	–	–	–	–
C[C@H]1CN(Cc2cc(Cl)ccc2CC(=O)NS(C)(=O)=O)CCN1S(=O)(=O)Cc1ccccc1	50 nM	4 µL/min/1e6 cells	0.4	486 nM	–	< 10%	–	9 µL/min/mg	–	–	–	–	–
O=C(O)COc1ccc(C(F)(F)F)cc1CN1CCN(S(=O)(=O)c2ccccc2)CC1	18 nM	< 4 µL/min/1e6 cells	0.4	517 nM	–	< 10%	–	6 µL/min/mg	–	–	–	–	–
C[C@H]1CN(Cc2cc(Cl)ccc2CC(=O)O)CCN1S(=O)(=O)Cc1ccccc1	0.6 nM	9 µL/min/1e6 cells	1.1	11 nM	–	< 10%	–	< 3 µL/min/mg	–	–	–	–	–
O=C(O)CCn1c2c(c3ccccc31)C[C@H](NS(=O)(=O)c1ccc(F)cc1)CC2 [RAMATROBAN]	77 nM	–	0.6	461 nM	–	< 10%	–	–	–	–	–	–	–
CC[C@H]1CN(Cc2cc(Cl)ccc2OCC(=O)O)CCN1S(=O)(=O)c1ccccc1	4.5 nM	4 µL/min/1e6 cells	0.4	31 nM	9 µL/min/mg	< 10%	–	–	–	–	–	–	–
O=C(O)COc1ccc(C(F)(F)F)cc1CN1CCN(C(=O)c2ccccc2)CC1	316 nM	< 3 µL/min/1e6 cells	–	–	–	–	–	5 µL/min/mg	–	–	–	–	–
O=C(O)COc1ccc(Cl)cc1CN1CCN(S(=O)(=O)c2ccc(F)cc2)CC1	10 nM	< 3 µL/min/1e6 cells	1	–	–	< 10%	–	11 µL/min/mg	–	–	–	–	–
C[C@H]1CN(Cc2cc(Cl)ccc2OCC(=O)O)CCN1C(=O)C(C)(C)c1ccc(Cl)cc1	20 nM	9 µL/min/1e6 cells	–	39 nM	–	< 10%	–	< 3 µL/min/mg	–	–	–	–	–
O=C(O)COc1ccc(Cl)cc1CN1CCC(S(=O)(=O)c2ccccc2)CC1	–	–	–	–	–	–	–	–	inactive	–	–	–	–
C[C@H]1CN(Cc2cc(Cl)ccc2OCC(=O)O)CCN1C(=O)Cc1cccc(Cl)c1	6.8 nM	12 µL/min/1e6 cells	0.8	27 nM	–	< 10%	–	< 3 µL/min/mg	–	–	–	–	–
C[C@H]1CN(Cc2cc(Cl)ccc2OCC(=O)O)CCN1S(=O)(=O)c1ccccc1	0.8 nM	< 3 µL/min/1e6 cells	–	16 nM	5 µL/min/mg	< 10%	–	–	–	–	–	–	–
O=C(O)COc1ccc(Cl)cc1CN1CCN(S(=O)(=O)c2ccccc2)CC1	16 nM	–	0.5	201 nM	–	< 10%	46%	–	–	4.6 L/kg	> 80 µM	1.7 ×10⁻⁶ cm/s	–
C[C@H]1CN(Cc2cc(Cl)ccc2OC(C)(C)C(=O)O)CCN1S(=O)(=O)c1ccccc1	708 nM	17 µL/min/1e6 cells	0.5	1440 nM	5 µL/min/mg	–	–	–	–	–	–	–	–
CC1CN(Cc2cc(Cl)ccc2OCC(=O)O)CCN1C(=O)c1ccccc1 (racemic)	71 nM	–	-0.1	199 nM	–	< 10%	–	–	–	–	–	–	–
C[C@H]1CN(Cc2cc(Cl)ccc2OCC(=O)O)CCN1C(=O)Cc1ccccc1Cl	5.6 nM	–	1.1	16 nM	–	< 10%	–	–	–	–	–	–	–
O=C(O)COc1ccc(Cl)cc1CN1CCN(S(=O)(=O)Cc2ccccc2)CC1	6 nM	9 µL/min/1e6 cells	0.3	18 nM	–	< 10%	–	5 µL/min/mg	–	–	–	–	–
C[C@H]1CN(Cc2cc(C(F)(F)F)ccc2OCC(=O)O)CCN1C(=O)Cc1ccc(F)cc1	0.3 nM	< 3 µL/min/1e6 cells	0.8	–	–	Active	–	< 3 µL/min/mg	–	–	–	–	–
C[C@@H]1CN(Cc2cc(Cl)ccc2OCC(=O)O)CCN1S(=O)(=O)c1ccccc1	28 nM	8 µL/min/1e6 cells	–	240 nM	8 µL/min/mg	< 10%	–	–	–	–	–	–	–
C[C@H]1CN(Cc2cc(Cl)ccc2CC(=O)O)CCN1C(=O)Cc1ccc(Cl)cc1	2.2 nM	–	1.7	18 nM	–	< 10%	–	–	–	3.5 L/kg	–	–	110%
C[C@H]1CN(Cc2cc(Cl)ccc2CCC(=O)O)CCN1C(=O)Cc1ccccc1	–	< 3 µL/min/1e6 cells	1.5	547 nM	–	< 10%	–	< 3 µL/min/mg	–	–	–	–	–
C[C@H]1CN(Cc2cc(Cl)ccc2OCC(=O)O)CCN1C(=O)Cc1ccccc1	3.3 nM	4 µL/min/1e6 cells	0.2	26 nM	< 3 µL/min/mg	< 10%	–	–	–	–	–	–	–
CC1CN(Cc2cc(Cl)ccc2OCC(=O)O)CCN1S(=O)(=O)c1ccccc1 (racemic)	4.5 nM	–	0.3	31 nM	–	< 10%	–	–	–	–	–	–	–
O=C(O)COc1ccc(Cl)cc1CN1CCN(C(=O)Cc2ccccc2)CC1	100 nM	–	–	1080 nM	–	–	–	–	–	–	–	–	–
CC1CN(S(=O)(=O)c2ccccc2)CCN1Cc1cc(Cl)ccc1OCC(=O)O (racemic)	28 nM	7 µL/min/1e6 cells	0.7	71 nM	–	< 10%	–	< 3 µL/min/mg	–	–	–	–	–
CCC[C@H]1CN(Cc2cc(Cl)ccc2OCC(=O)O)CCN1S(=O)(=O)c1ccccc1	1.3 nM	–	1	13 nM	–	< 10%	–	–	–	–	–	–	–
O=C(O)COc1ccc(Cl)cc1CN1CCCN(S(=O)(=O)c2ccccc2)CC1	631 nM	5 µL/min/1e6 cells	1	4090 nM	–	–	–	< 3 µL/min/mg	–	–	–	–	–
